According to ChEMBL document CHEMBL1146380, “Synthesis, antimicrobial activity, and QSAR studies of furan-3-carboxamides” (2007):
Values after ≈ are worked out from the molar mass of the structure shown. Active and inactive are the calls of the source. The calls are words filed in the database; no cut-off is given here.

Key:
[1] = tested on: Fusarium solani; test: Antimicrobial activity against Fusarium solani isolate by broth microdilution method; type: functional
[2] = tested on: Sporothrix schenckii; test: Antimicrobial activity against Sporothrix schenckii ATCC 1146 by broth microdilution method; type: functional
[3] = tested on: Aspergillus niger; test: Antimicrobial activity against Aspergillus niger isolate by broth microdilution method; type: functional
[4] = tested on: Candida dubliniensis; test: Antimicrobial activity against Candida dubliniensis CBS 7987 by broth microdilution method; type: functional
In short: (§1)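 Yeasts grown on potato dextrose agar. Inoculum was standardized by McFarland turbidity as for bacteria, into RPMI 1640 broth (M27-A2). DMSO-dissolved compound was tested in twofold dilutions from 320 to 1.25 at 35 °C for 24 h, in duplicate. MIC was the lowest concentration completely inhibiting visible growth. Fungicidal concentration was read by subculturing 20 µL from clear wells on Sabouraud dextrose agar at 35 °C.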

[5] = tested on: Rhizopus arrhizus; test: Antimicrobial activity against Rhizopus oryzae isolate by broth microdilution method; type: functional
[6] = tested on: Prototheca zopfii; test: Antimicrobial activity against Prototheca zopfii by broth microdilution method; type: functional
In short: (§2)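 Organism grown on potato dextrose agar, with turbidity-standardized inoculum in RPMI 1640 broth (M27-A2). DMSO-dissolved compound was tested in twofold dilutions from 320 to 1.25 at 35 °C, incubated up to 72 h, in duplicate. MIC was the lowest concentration with no visible growth. Cidal concentration was read by subculturing 20 µL from clear wells on Sabouraud dextrose agar, incubated for the same period.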

[7] = tested on: Pseudomonas aeruginosa; test: Antimicrobial activity against Pseudomonas aeruginosa ATCC 27853 by broth microdilution method; type: functional
In short: (§3)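 Bacteria grown overnight on Mueller–Hinton agar. Colonies were suspended in saline to McFarland turbidity (about 10^8 cfu/mL), diluted 1:100 in saline, then 1:20 in Mueller–Hinton broth, giving 5 · 10^4 cfu/mL per well. DMSO-dissolved compound was tested in twofold dilutions from 320 to 1.25 at 35 °C for 24 h. MIC was the lowest concentration with no visible turbidity (M7-A4). Bactericidal concentration was read by subculturing clear wells on Mueller–Hinton agar.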

[8] = tested on: Candida albicans; test: Antimicrobial activity against Candida albicans ATCC 44373 by broth microdilution method; type: functional; in short: as §1
[9] = tested on: Aspergillus fumigatus; test: Antimicrobial activity against Aspergillus fumigatus isolate by broth microdilution method; type: functional
[10] = tested on: Scedosporium boydii; test: Antimicrobial activity against Pseudallescheria boydii isolate by broth microdilution method; type: functional
[11] = tested on: Staphylococcus aureus; test: Antimicrobial activity against Staphylococcus aureus ATCC 25923 by broth microdilution method; type: functional; in short: as §3
[12] = tested on: Saccharomyces cerevisiae; test: Antimicrobial activity against Saccharomyces cerevisiae ATCC 2601 by broth microdilution method; type: functional; in short: as §2
[13] = tested on: Aspergillus flavus; test: Antimicrobial activity against Aspergillus flavus isolate by broth microdilution method; type: functional
[14] = tested on: Cryptococcus deneoformans; test: Antimicrobial activity against Cryptococcus neoformans var.neoformans serotype D ATCC 28952 by broth microdilution method; type: functional; in short: as §2
[15] = tested on: Salmonella enterica subsp. enterica serovar Setubal; test: (§4) Antimicrobial activity against Salmonella setubal ATCC 19196 by broth microdilution method; type: functional; in short: as §3
[16] = as §4; type: functional, Salmonella enterica subsp. enterica serovar Setubal; conditions: Salmonella enterica; in short: as §3
[17] = tested on: Aspergillus terreus; test: Antimicrobial activity against Aspergillus terreus isolate by broth microdilution method; type: functional
[18] = tested on: Nakaseomyces glabratus; test: Antimicrobial activity against Candida glabrata […] by broth microdilution method; type: functional; in short: as §1
[19] = tested on: Escherichia coli; test: Antimicrobial activity against Escherichia coli ATCC 25922 by broth microdilution method; type: functional; in short: as §3
[20] = tested on: Klebsiella pneumoniae; test: Antimicrobial activity against Klebsiella pneumoniae ATCC 1003 by broth microdilution method; type: functional; in short: as §3

Structure (SMILES) | MFC [1] [µg/mL] | MIC [1] [µg/mL] | MFC [2] [µg/mL] | MIC [2] [µg/mL] | MIC [3] [µg/mL] | MFC [4] [µg/mL] | MIC [4] [µg/mL] | MFC [5] [µg/mL] | MIC [5] [µg/mL] | MIC [6] [µg/mL] | MIC [7] [µg/mL] | MIC [8] [µg/mL] | MIC [11] [µg/mL] | MIC [14] [µg/mL] | Activity [15] | MIC [17] [µg/mL] | MIC [18] [µg/mL] | Activity [19] | Activity [20] | MIC [20] [µg/mL] | further results
O=C(NNc1c(F)c(F)c(F)c(F)c1F)c1ccoc1 | 80 (≈ 274 µM) | 80 (≈ 274 µM) | 320 (≈ 1100 µM) | 320 (≈ 1100 µM) | 320 (≈ 1100 µM) | 320 (≈ 1100 µM) | 160 (≈ 548 µM) | 320 (≈ 1100 µM) | 320 (≈ 1100 µM) | 80 (≈ 274 µM) | 320 (≈ 1100 µM) | 320 (≈ 1100 µM) | 320 (≈ 1100 µM) | 320 (≈ 1100 µM) | inactive | 320 (≈ 1100 µM) | 320 (≈ 1100 µM) | inactive | inactive | 320 (≈ 1100 µM) | MFC [3]: 320 µg/mL (≈ 1100 µM); MFC [6]: 320 µg/mL (≈ 1100 µM); Activity [7]: inactive; MFC [8]: 320 µg/mL (≈ 1100 µM); Activity [9]: inactive; Activity [10]: inactive; Activity [11]: inactive; Activity [12]: inactive; Activity [13]: inactive; MFC [14]: 320 µg/mL (≈ 1100 µM); MIC [16]: 320 µg/mL (≈ 1100 µM); MFC [17]: 320 µg/mL (≈ 1100 µM); Activity [18]: inactive; MIC [19]: 320 µg/mL (≈ 1100 µM)
O=C(NCc1ccccn1)c1ccoc1 |  | 320 (≈ 1580 µM) |  | 320 (≈ 1580 µM) |  |  |  |  | 320 (≈ 1580 µM) | 320 (≈ 1580 µM) | 320 (≈ 1580 µM) |  | 320 (≈ 1580 µM) | 320 (≈ 1580 µM) | inactive | 320 (≈ 1580 µM) |  | inactive | inactive | 320 (≈ 1580 µM) | Activity [1]: inactive; Activity [2]: inactive; Activity [3]: inactive; Activity [4]: inactive; Activity [5]: inactive; Activity [6]: inactive; Activity [7]: inactive; Activity [8]: inactive; Activity [9]: inactive; MFC [10]: 320 µg/mL (≈ 1580 µM); MIC [10]: 320 µg/mL (≈ 1580 µM); Activity [11]: inactive; Activity [12]: inactive; MFC [13]: 320 µg/mL (≈ 1580 µM); MIC [13]: 320 µg/mL (≈ 1580 µM); Activity [14]: inactive; MIC [16]: 320 µg/mL (≈ 1580 µM); Activity [17]: inactive; Activity [18]: inactive; MIC [19]: 320 µg/mL (≈ 1580 µM)
O=C(NNc1ccccc1)c1ccoc1 | 2.5 (≈ 12.4 µM) | 2.5 (≈ 12.4 µM) | 320 (≈ 1580 µM) | 10 (≈ 49.5 µM) | 20 (≈ 98.9 µM) | 320 (≈ 1580 µM) | 320 (≈ 1580 µM) | 320 (≈ 1580 µM) | 320 (≈ 1580 µM) | 160 (≈ 791 µM) | 320 (≈ 1580 µM) | 320 (≈ 1580 µM) | 320 (≈ 1580 µM) | 160 (≈ 791 µM) | inactive | 40 (≈ 198 µM) | 320 (≈ 1580 µM) | inactive | inactive | 320 (≈ 1580 µM) | MFC [3]: 40 µg/mL (≈ 198 µM); MFC [6]: 320 µg/mL (≈ 1580 µM); Activity [7]: inactive; MFC [8]: 320 µg/mL (≈ 1580 µM); MFC [9]: 20 µg/mL (≈ 98.9 µM); MIC [9]: 20 µg/mL (≈ 98.9 µM); MFC [10]: 320 µg/mL (≈ 1580 µM); MIC [10]: 10 µg/mL (≈ 49.5 µM); Activity [11]: inactive; MFC [12]: 320 µg/mL (≈ 1580 µM); MIC [12]: 320 µg/mL (≈ 1580 µM); MFC [13]: 20 µg/mL (≈ 98.9 µM); MIC [13]: 10 µg/mL (≈ 49.5 µM); MFC [14]: 160 µg/mL (≈ 791 µM); MIC [16]: 320 µg/mL (≈ 1580 µM); MFC [17]: 40 µg/mL (≈ 198 µM); Activity [18]: inactive; MIC [19]: 320 µg/mL (≈ 1580 µM)
OC(Cn1cncn1)(Cn1cncn1)c1ccc(F)cc1F [FLUCONAZOLE] |  |  |  |  |  |  | 2 (≈ 6.53 µM) |  |  |  |  | 4 (≈ 13.1 µM) |  | 2 (≈ 6.53 µM) |  |  | 8 (≈ 26.1 µM) |  |  |  | MIC [12]: 1 µg/mL (≈ 3.27 µM)
O=C(NCCCO)c1ccoc1 | 320 (≈ 1890 µM) | 320 (≈ 1890 µM) | 320 (≈ 1890 µM) | 320 (≈ 1890 µM) | 320 (≈ 1890 µM) | 160 (≈ 946 µM) | 160 (≈ 946 µM) | 320 (≈ 1890 µM) | 320 (≈ 1890 µM) | 160 (≈ 946 µM) | 160 (≈ 946 µM) | 80 (≈ 473 µM) | 160 (≈ 946 µM) | 40 (≈ 236 µM) | inactive | 320 (≈ 1890 µM) | 160 (≈ 946 µM) | inactive | inactive | 320 (≈ 1890 µM) | Activity [3]: inactive; MFC [6]: 160 µg/mL (≈ 946 µM); MBC [7]: 160 µg/mL (≈ 946 µM); MFC [8]: 160 µg/mL (≈ 946 µM); Activity [9]: inactive; MIC [9]: 320 µg/mL (≈ 1890 µM); MFC [10]: 320 µg/mL (≈ 1890 µM); MIC [10]: 320 µg/mL (≈ 1890 µM); MBC ([11]; read-out: MFC): 320 µg/mL (≈ 1890 µM); Activity [12]: inactive; MIC [12]: 320 µg/mL (≈ 1890 µM); Activity [13]: inactive; MFC [14]: 80 µg/mL (≈ 473 µM); MFC [17]: 320 µg/mL (≈ 1890 µM); MFC [18]: 160 µg/mL (≈ 946 µM)
